Measured values reported in ChEMBL document CHEMBL3997850 (ACS Med Chem Lett, 2017).
Calls of active or inactive are those of the source.

How the values were obtained:
[1] = Permeability across apical to basolateral side in human Caco2 cells at 50 uM after 120 mins by LC/MS analysis; type: ADME, cell-based; settings: Caco-2, read-out: permeability
In short: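 Caco-2 cells (passages 21–45) seeded at 4,000/well on PET transwell filters and used 21–26 days after seeding. Monolayers accepted at TEER ≥300 Ω·cm² and run in Hank's balanced salt solution. After 120 min incubation, receiver-side sample taken, acetonitrile-precipitated, quantified by LC/MS.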

[2] = biological target: T1, Indoleamine 2,3-dioxygenase 1 (Homo sapiens, UniProt P14902); experiment: Inhibition of human N-terminal His-tagged IDO1 expressed in Escherichia coli using D-Trp as substrate
Plasma = experiment: Fraction unbound in human plasma after 2 hrs by equilibrium dialysis method; type: ADME, cell-free
In short: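 Equilibrium dialysis of human plasma (1 mL) containing compound against 1 mL 0.133 M phosphate buffer pH 7.4. Membrane cut-off 10,000 Da, teflon cells rotated at 12 rpm for 2 h at 37 °C. Recovered volumes weighed and matrix-matched 1:1. Acetonitrile precipitation, LC/MS/MS of both sides.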

Liver [3] = experiment: Intrinsic clearance in rat hepatic S9 fraction at 5 uM in presence of UDPGA measured over 30 mins by LC/MS analysis; type: ADME; settings: s9, 0.5 h
[4] = biological target: T1, Indoleamine 2,3-dioxygenase 1; experiment: Inhibition of IDO1 in IFN-gamma-stimulated human HeLa cells assessed as decrease in kynurenine levels after 48 hrs; type: cell-based
Liver [5] = experiment: Intrinsic clearance in rat hepatic S9 fraction at 5 uM in presence of UDPGA/NADPH measured over 30 mins by LC/MS analysis; type: ADME, tissue-based; settings: s9, 0.5 h
In short: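 Rat hepatic S9 (2 mg/mL protein) with compound 5 µM, 50 mM Tris-HCl pH 7.5, 8 mM MgCl2, 2 mM NADPH, 2 mM UDPGA, 12.7 µM alamethicin, 37 °C. Reaction started with S9. Aliquots taken over 0–30 min, quenched with acetonitrile, analyzed by LC/MS.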

CT26 [6] = experiment: Antitumor activity against mouse CT26 cells allografted in immunocompetent Balb/c mouse assessed as reduction in tumor growth at 30 mg/kg, po measured on day 24 relative to vehicle-treated control; type: functional
Mus musculus = experiment: In vivo inhibition of IDO1 in wild type C57BL/6 mouse assessed as reduction in kynurenine levels in plasma at 50 mg/kg, po qd after 8 hrs by LC/MS/MS analysis; type: functional, organism-based
In short: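 Fed C57BL/6 mice given a single dose; food then removed. At various timepoints, blood taken by cardiac puncture. Plasma diluted 10-fold in water, TCA protein precipitation, then LC/MS/MS for tryptophan, kynurenine (linear 20–10,000 nM kynurenine, 200–100,000 nM tryptophan) and drug, against aqueous standards.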

CT26 [7] = experiment: Antitumor activity against mouse CT26 cells allografted in po dosed Balb/c nu/nu mouse assessed as tumor growth inhibition; type: functional, organism-based
Rattus norvegicus = experiment: AUC in rat at 5 mg/kg, iv or 5 mg/kg, po by LC/MS/MS analysis; type: ADME, organism-based; settings: in vivo
In short: (§1)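 Male rats, 5 mg/kg IV in 10% DMAC/saline or 5 mg/kg oral in 0.5% aqueous methylcellulose. Plasma (EDTA) sampled pre-dose to 24 h. Quantified by acetonitrile precipitation and LC/MS/MS (2–10000 nM range, 0.1 mL). Non-compartmental analysis of concentration–time data.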

[8] = Half life in cynomolgus monkey at 10 mg/kg, po by LC/MS/MS analysis; type: ADME, organism-based, Macaca fascicularis; settings: in vivo
In short: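 Male cynomolgus monkeys given 4 mg/kg IV (5% DMAC, 40% propylene glycol in saline) or 10 mg/kg orally (0.5% methylcellulose). EDTA plasma collected pre-dose through 24 h. Acetonitrile protein precipitation, then LC/MS/MS quantification, linear 2–10000 nM. PK parameters by standard non-compartmental methods.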

[9] = AUC in mouse CT26 cells allografted immunocompetent Balb/c mouse model at 30 mg/kg, po by LC/MS/MS analysis; type: ADME, organism-based; settings: in vivo
[10] = Half life in rat at 5 mg/kg, po by LC/MS/MS analysis; type: ADME, organism-based; settings: in vivo; in short: as §1

T1 sequence (P14902 whole entry): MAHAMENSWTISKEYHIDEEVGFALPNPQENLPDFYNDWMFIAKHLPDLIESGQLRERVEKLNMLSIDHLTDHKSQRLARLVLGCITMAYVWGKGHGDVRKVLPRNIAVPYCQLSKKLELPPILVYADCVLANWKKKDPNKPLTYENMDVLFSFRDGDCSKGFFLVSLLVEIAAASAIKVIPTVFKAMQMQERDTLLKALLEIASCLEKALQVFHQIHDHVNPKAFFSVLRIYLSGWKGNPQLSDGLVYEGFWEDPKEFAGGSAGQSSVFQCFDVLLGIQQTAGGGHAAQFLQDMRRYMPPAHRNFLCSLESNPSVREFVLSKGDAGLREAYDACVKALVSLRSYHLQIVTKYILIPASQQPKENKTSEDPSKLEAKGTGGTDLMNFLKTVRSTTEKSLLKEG

CS(=O)(=O)NCCNc1nonc1C(=NO)Nc1ccc(F)c(Br)c1
Papp A→B at 2 h, 50 µM [1]: 24 ×10⁻⁶ cm/s
IC50 [2]: 100 nM
Fu (Plasma): 2.4%
CLH (Liver [3]): 12 mL/min/kg
IC50 [4]: 16 nM
CLH (Liver [5]): 25 mL/min/kg

OCCNc1nonc1/C(=N/O)Nc1ccc(F)c(Br)c1
Papp A→B at 2 h, 50 µM [1]: 31 ×10⁻⁶ cm/s
IC50 [2]: 170 nM
Fu (Plasma): 2.3%
CLH (Liver [3]): > 36.7 mL/min/kg
IC50 [4]: 22 nM
CLH (Liver [5]): > 36.7 mL/min/kg

NS(=O)(=O)NCCNc1nonc1/C(=N/O)Nc1ccc(F)c(Br)c1 [EPACADOSTAT]
Efficacy (CT26 [6]): 56%
inhibition (Mus musculus): Active
TGI (CT26 [7]): inactive

Nc1nonc1C(=NO)Nc1ccc(F)c(Cl)c1
CLH (Liver [3]): > 36.7 mL/min/kg
CLH (Liver [5]): > 36.7 mL/min/kg

CCNc1nonc1/C(=N/O)Nc1ccc(F)c(Br)c1
IC50 [2]: 180 nM
CLH (Liver [3]): 23.3 mL/min/kg
IC50 [4]: 35 nM
CLH (Liver [5]): > 36.7 mL/min/kg

Nc1nonc1C(=Nc1ccc(F)c(Br)c1)NO
IC50 [2]: 50 nM
CLH (Liver [3]): > 36.7 mL/min/kg
IC50 [4]: 10 nM
CLH (Liver [5]): 23.3 mL/min/kg

COCCNc1nonc1/C(=N/O)Nc1ccc(F)c(Br)c1
Papp A→B at 2 h, 50 µM [1]: 44 ×10⁻⁶ cm/s
IC50 [2]: 200 nM
Fu (Plasma): 0.9%
CLH (Liver [3]): > 36.7 mL/min/kg
IC50 [4]: 100 nM
CLH (Liver [5]): > 36.7 mL/min/kg

CNc1nonc1/C(=N/O)Nc1ccc(F)c(Br)c1
IC50 [2]: 100 nM
CLH (Liver [3]): > 36.7 mL/min/kg
IC50 [4]: 14 nM
CLH (Liver [5]): > 36.7 mL/min/kg

CC(=O)NCCNc1nonc1/C(=N/O)Nc1ccc(F)c(Br)c1
Papp A→B at 2 h, 50 µM [1]: 19 ×10⁻⁶ cm/s
IC50 [2]: 210 nM
Fu (Plasma): 4.4%
CLH (Liver [3]): 15 mL/min/kg
IC50 [4]: 17 nM
CLH (Liver [5]): 33 mL/min/kg

O/N=C(\Nc1ccc(F)c(Br)c1)c1nonc1NCc1ccccc1
IC50 [2]: 230 nM
Fu (Plasma): < 0.5%
CLH (Liver [3]): 35 mL/min/kg
IC50 [4]: 280 nM
CLH (Liver [5]): > 36.7 mL/min/kg

CN(C)c1nonc1/C(=N/O)Nc1ccc(F)c(Br)c1
IC50 [2]: > 5000 nM
CLH (Liver [3]): > 36.7 mL/min/kg
IC50 [4]: > 5000 nM
CLH (Liver [5]): > 36.7 mL/min/kg

NS(=O)(=O)NCCNc1nonc1C(=NO)Nc1ccc(F)c(Cl)c1
Papp A→B at 2 h, 50 µM [1]: 4.3 ×10⁻⁶ cm/s
AUC (Rattus norvegicus): 3.3 µM·h
IC50 [2]: 120 nM
half-life [8]: 4 h
Fu (Plasma): 3.8%
AUC [9]: 15.1 µM·h
half-life [10]: 2.7 h
Efficacy (CT26 [6]): 13%
CLH (Liver [3]): 8.3 mL/min/kg
IC50 [4]: 11 nM
CLH (Liver [5]): 13 mL/min/kg

NCCNc1nonc1/C(=N/O)Nc1ccc(F)c(Br)c1
Papp A→B at 2 h, 50 µM [1]: 1.8 ×10⁻⁶ cm/s
IC50 [2]: 290 nM
Fu (Plasma): 6.1%
CLH (Liver [3]): 18.3 mL/min/kg
IC50 [4]: 98 nM
CLH (Liver [5]): 15 mL/min/kg
